Assay results of several laboratories.
Target: Serine/threonine-protein kinase WNK3 (WNK3, Homo sapiens, UniProt Q9BYP7)

Structure (SMILES)	assay	conditions	endpoint	value
Cc1cc(NC(=O)c2cccc(S(F)(F)(F)(F)F)c2)cc(-n2ccn3nc(-c4cccnc4)cc23)c1	cell-free assay, competition with immobilised ligand	1 µM	remaining binding	100%
CNC(=O)c1cc(Oc2ccc(NC(=O)Nc3ccc(Cl)c(C(F)(F)F)c3)cc2)ccn1	enzyme activity, inhibitor	0.3 µM	inhibition	-6%
O=C(Nc1cnn(-c2csc(C(=O)NC3COC3)c2)c1)Nc1ccccc1Cl	enzyme activity, inhibitor	5 µM	remaining activity	99.5%
Cc1ccc(Nc2nccc(N(C)c3ccc4c(C)n(C)nc4c3)n2)cc1S(N)(=O)=O	enzyme activity, inhibitor	0.3 µM	inhibition	-4%
O=C1Nc2ccc(Cl)cc2C1=Cc1cc(Cl)c(O)c(Cl)c1	cell-free assay	0.5 µM	remaining signal	90.7%
CC(C)(C)c1nc(-c2cccc(NS(=O)(=O)c3c(F)cccc3F)c2F)c(-c2ccnc(N)n2)s1	enzyme activity, inhibitor, radiometric	1 µM	remaining activity	89%
CCCOc1ccc(OC)c(F)c1C(=O)c1ccc(C(=O)N[C@@H]2CNC[C@H]2NC(=O)c2ccc3[nH]ncc3c2)cc1	enzyme activity, inhibitor	10 µM	remaining activity	95%
CN1CC(Oc2cnc(C#N)cc2-c2ccn3nc(NC(=O)C4CC4)cc3c2)C1	enzyme activity, inhibitor	1 µM	inhibition	-5%
O=C(NCCCC1CCCCC1)c1ccc(CNC(=O)c2cnn(-c3ccccc3)c2C(F)(F)F)cc1	cell-free assay, competition with immobilised ligand	0.1 µM	remaining binding	100%
O=C1NC(=O)c2cc(Nc3ccc(F)cc3)c(Nc3ccc(F)cc3)cc21	cell-free assay	0.5 µM	remaining signal	92.7%
COc1cc(Cl)c(C(=O)N[C@@H](CN[C@H]2CC[C@@H](N)CC2)Cc2ccc(C#N)cc2)cc1-c1ccc(CN[C@H](C)c2ccc(C)cc2)o1	enzyme activity, inhibitor	1 µM	remaining activity	99%
C[C@H](c1ccnc(Nc2nc3ccc(-c4cc(N(C)C)ncn4)cc3[nH]2)c1)N1CCN(C(=O)CC(F)(F)F)CC1	cell-free assay, competition with immobilised ligand	0.1 µM	remaining binding	100%
Cc1ccc(NC(=O)c2ccc(C)c(C(F)(F)F)c2)cc1C#Cc1nn(C2CCC(O)CC2)c2ncnc(N)c12 (centres unmarked)	cell-free assay	10 µM	remaining signal	39%
O=c1nc(-c2ccccn2)sc2ccccc12	binding, competition with immobilised ligand	1 µM	remaining binding	100%
O=C(Nc1cnn(-c2csc(C(=O)NC3COC3)c2)c1)Nc1c(F)cccc1Cl	enzyme activity, inhibitor	5 µM	remaining activity	91.8%
CN(C)C(=O)Cn1cc(-c2nc([C@@](C)(c3ccc(-c4cnc(N)nc4)cc3)C3CC3)no2)cn1	cell-free assay, competition with immobilised ligand	1 µM	remaining binding	76%
CCN(CC)CCNC(=O)c1c(C)[nH]c(/C=C2\C(=O)Nc3ccc(F)cc32)c1C	enzyme activity, inhibitor	0.3 µM	inhibition	-4%
